# Source: ChEMBL document CHEMBL1137702, “Identification of hydrolytically stable and selective P2Y(1) receptor agonists” (Eur J Med Chem, 2009)
# Activity calls are given as the source filed them. The rule behind the calls is not given here.
# Assays:
# [1] = biological target: T1, Ectonucleoside triphosphate diphosphohydrolase 2 (Homo sapiens) (UniProt Q9Y5L3); experiment: Activity of human NTPDase 2 expressed in human 293T cells assessed as drug hydrolysis at 100 uM after 20 mins relative to ATP; assay type: cell-based; parameters: scale not given: the % may be the effect or the level left
# T1 sequence (whole entry): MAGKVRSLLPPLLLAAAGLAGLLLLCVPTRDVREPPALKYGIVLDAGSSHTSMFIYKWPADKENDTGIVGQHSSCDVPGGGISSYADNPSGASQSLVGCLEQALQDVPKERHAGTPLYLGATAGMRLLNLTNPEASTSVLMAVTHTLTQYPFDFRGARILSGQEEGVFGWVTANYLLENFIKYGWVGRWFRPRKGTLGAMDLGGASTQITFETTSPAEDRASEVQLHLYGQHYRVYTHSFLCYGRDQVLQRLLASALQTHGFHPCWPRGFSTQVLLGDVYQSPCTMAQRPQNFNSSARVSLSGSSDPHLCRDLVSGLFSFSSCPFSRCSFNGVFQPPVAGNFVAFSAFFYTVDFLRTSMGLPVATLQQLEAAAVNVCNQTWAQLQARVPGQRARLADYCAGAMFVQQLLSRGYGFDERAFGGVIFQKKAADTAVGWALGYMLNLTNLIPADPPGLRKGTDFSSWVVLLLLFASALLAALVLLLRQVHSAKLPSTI
# Summary of the method: (§1)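 Human NTPDase1, 2, 3 or 8 in crude extracts of transfected 293T cells, pre-incubated 3 min at 37 °C in Tris-Ringer buffer pH 7.4. […] Untransfected-cell extract activity subtracted.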
# P2Y purinoceptor 2 = P2Y purinoceptor 2 (Homo sapiens, UniProt P41231); experiment: Agonist activity at human P2Y2 receptor expressed in human 1321N1 cells assessed as increase in intracellular calcium concentration by dual-excitation spectrofluorimetric analysis; assay type: functional, cell-based
# Summary of the method: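 1321N1 astrocytoma cells stably expressing the receptor (turkey P2Y1, human P2Y2, human P2Y4, rat P2Y6) were grown with G-418 selection. Fura-2-loaded cell suspensions were exposed at 37 °C in 10 mM HEPES-buffered saline pH 7.4 with 1 mM CaCl2 and 1 mM MgCl2. Peak [Ca2+]i rise was measured over a range of concentrations to derive EC50.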
# [2] = biological target: T2, Ectonucleoside triphosphate diphosphohydrolase 8 (Homo sapiens) (UniProt Q5MY95); experiment: Activity of human NTPDase 8 expressed in human 293T cells assessed as drug hydrolysis at 100 uM after 20 mins relative to ATP; assay type: cell-based; parameters: scale not given: the % may be the effect or the level left; summary of the method: as §1
# T2 sequence (whole entry): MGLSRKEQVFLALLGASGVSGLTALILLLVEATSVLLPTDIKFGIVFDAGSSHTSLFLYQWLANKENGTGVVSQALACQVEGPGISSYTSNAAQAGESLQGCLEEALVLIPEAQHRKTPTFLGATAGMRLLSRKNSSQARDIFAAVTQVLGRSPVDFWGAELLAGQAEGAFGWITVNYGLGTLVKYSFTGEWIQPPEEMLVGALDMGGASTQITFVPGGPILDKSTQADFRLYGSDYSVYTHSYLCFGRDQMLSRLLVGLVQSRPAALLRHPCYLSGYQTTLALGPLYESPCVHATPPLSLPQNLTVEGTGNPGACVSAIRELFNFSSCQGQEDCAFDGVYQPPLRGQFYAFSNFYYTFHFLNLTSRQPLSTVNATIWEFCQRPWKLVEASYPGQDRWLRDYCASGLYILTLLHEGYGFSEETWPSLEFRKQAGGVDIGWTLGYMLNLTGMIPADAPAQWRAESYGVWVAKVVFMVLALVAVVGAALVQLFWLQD
# [3] = biological target: T3, Ectonucleotide pyrophosphatase/phosphodiesterase family member 1 (Homo sapiens) (UniProt P22413); experiment: Inhibition of human NPP1 expressed in human 293T cells; assay type: cell-based
# T3 sequence (whole entry): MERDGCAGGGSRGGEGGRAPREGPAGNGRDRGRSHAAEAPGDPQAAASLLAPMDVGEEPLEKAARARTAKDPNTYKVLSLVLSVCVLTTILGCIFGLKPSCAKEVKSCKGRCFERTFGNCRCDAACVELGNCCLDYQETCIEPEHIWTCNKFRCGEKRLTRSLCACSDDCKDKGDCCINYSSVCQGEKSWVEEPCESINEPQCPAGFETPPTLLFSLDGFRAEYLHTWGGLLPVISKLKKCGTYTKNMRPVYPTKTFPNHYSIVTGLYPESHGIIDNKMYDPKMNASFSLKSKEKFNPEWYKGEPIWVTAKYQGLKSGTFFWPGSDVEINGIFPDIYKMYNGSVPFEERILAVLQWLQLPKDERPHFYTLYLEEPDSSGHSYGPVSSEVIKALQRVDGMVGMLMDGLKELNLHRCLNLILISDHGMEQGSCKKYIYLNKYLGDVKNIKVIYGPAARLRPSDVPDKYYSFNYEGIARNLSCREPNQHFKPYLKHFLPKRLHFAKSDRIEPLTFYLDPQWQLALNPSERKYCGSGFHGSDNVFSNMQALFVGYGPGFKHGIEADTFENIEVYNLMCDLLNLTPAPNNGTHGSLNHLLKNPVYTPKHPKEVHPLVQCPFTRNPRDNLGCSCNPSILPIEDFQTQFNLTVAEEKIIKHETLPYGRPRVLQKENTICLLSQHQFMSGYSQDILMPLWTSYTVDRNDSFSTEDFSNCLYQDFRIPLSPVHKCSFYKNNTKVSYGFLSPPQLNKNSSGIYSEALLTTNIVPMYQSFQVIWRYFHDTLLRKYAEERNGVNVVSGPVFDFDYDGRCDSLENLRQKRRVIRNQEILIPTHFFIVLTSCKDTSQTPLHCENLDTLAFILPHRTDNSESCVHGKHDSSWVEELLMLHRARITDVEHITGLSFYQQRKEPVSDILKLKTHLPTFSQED
# [4] = biological target: T4, Ectonucleoside triphosphate diphosphohydrolase 1 (Homo sapiens) (UniProt P49961); experiment: Inhibition of human NTPDase 1 expressed in human 293T cells; assay type: cell-based
# T4 sequence (whole entry): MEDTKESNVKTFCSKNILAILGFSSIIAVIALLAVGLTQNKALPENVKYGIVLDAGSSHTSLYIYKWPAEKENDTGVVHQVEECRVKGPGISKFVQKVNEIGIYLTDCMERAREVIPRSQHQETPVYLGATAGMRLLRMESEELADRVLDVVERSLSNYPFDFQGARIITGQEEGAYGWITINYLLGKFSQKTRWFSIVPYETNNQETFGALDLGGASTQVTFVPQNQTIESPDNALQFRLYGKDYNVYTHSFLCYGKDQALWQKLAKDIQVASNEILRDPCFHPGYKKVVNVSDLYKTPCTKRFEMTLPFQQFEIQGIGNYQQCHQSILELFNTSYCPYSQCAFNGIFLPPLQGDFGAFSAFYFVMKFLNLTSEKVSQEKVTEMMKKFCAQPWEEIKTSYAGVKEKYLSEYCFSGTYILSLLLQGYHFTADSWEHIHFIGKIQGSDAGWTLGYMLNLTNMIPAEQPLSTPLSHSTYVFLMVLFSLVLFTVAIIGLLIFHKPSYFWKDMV
# [5] = biological target: T2, Ectonucleoside triphosphate diphosphohydrolase 8 (Homo sapiens); experiment: Inhibition of human NTPDase 8 expressed in human 293T cells; assay type: cell-based
# P2Y purinoceptor 2, sequence (P41231 whole entry): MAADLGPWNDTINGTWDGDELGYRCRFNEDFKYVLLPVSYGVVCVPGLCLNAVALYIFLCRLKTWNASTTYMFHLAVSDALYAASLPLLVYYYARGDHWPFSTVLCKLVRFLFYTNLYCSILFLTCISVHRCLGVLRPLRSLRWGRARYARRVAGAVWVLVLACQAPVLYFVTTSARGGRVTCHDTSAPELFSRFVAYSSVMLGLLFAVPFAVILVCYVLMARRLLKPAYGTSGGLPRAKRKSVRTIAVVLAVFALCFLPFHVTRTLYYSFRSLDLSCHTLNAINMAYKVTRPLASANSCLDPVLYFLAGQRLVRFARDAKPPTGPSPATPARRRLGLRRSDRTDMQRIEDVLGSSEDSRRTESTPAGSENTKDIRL
SMILES,Activity [1] [%],Activity (P2Y purinoceptor 2),Activity [2] [%],Activity [3],Activity [4],Activity [5]
CSc1nc(N)c2ncn([C@@H]3O[C@H](COP(=O)(O)OP(=O)(O)CP(=O)(O)O)[C@@H](O)[C@H]3O)c2n1,2,inactive,7,inactive,inactive,inactive
BP(=O)(OC[C@H]1O[C@@H](n2cnc3c(N)ncnc32)[C@H](O)[C@@H]1O)OP(=O)(O)CP(=O)(O)O (stereo not given in full),1,inactive,2,inactive,inactive,inactive
"BP(=O)(OC[C@H]1O[C@@H](n2cnc3c(N)ncnc32)[C@H](O)[C@@H]1O)OP(=O)(O)CP(=O)(O)O (single isomer, unassigned; diastereomer B)",0,inactive,< 1,inactive,inactive,inactive

# Next, values leading:
Activity [1] [%],Activity (P2Y purinoceptor 2),Activity [2] [%],Activity [3],Activity [4],Activity [5],SMILES
1,inactive,4,inactive,inactive,inactive,"BP(=O)(OC[C@H]1O[C@@H](n2cnc3c(N)nc(SC)nc32)[C@H](O)[C@@H]1O)OP(=O)(O)CP(=O)(O)O (single isomer, unassigned; diastereomer A)"
1,inactive,3,inactive,inactive,inactive,"BP(=O)(OC[C@H]1O[C@@H](n2cnc3c(N)nc(SC)nc32)[C@H](O)[C@@H]1O)OP(=O)(O)CP(=O)(O)O (single isomer, unassigned; diastereomer B)"
